# Source: PubChem BioAssay (Broad Institute)
# Most compounds without a hit are left out; they make up all but 1.1% or so of the library.
# Cneo AK release – causes C. neoformans cell lysis; AID 651654; 360,000 compounds, 0.2% hits; lysis activity, % at 15 µM; adenylate kinase release luminescence, 4 h; normalised: neutral wells 0, clomiphene wells 100;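 active = mean lysis activity across replicates of at least 80%, whatever share of replicates individually reach that level; inactive = mean lysis activity below 80%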
#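 Material – log-phase Cryptococcus neoformans yeast cells · Input – 5 × 10^6 yeast cells/mL · Medium – fresh YPD growth medium · Doses – single compound concentration per well · Timing – static 4 h at 37 °C with compound, 1 h detection · Detection – adenylate kinase release luminescence · Read-out – signal increase indicating cell lysis · Control set – Clomiphene as positive lysis control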
# PglD DTNB – inhibitors of Campylobacter jejuni PglD acetyltransferase | AID 602405 | inhibition, % at 12.5 µM | 360,000 compounds, 0.098% hits | purified PglD enzyme, DTNB colorimetric CoA detection; in the data active = inhibition above about 16%, passing the limit was not always enough
# CAL PDZ FP-1 – inhibitors of human CAL PDZ peptide binding | Q9HD26 | purified CAL PDZ, TMR-peptide fluorescence polarization, 1 h | inhibition, % at 24.9 µM | 300,000 compounds, 0.92% hits;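 active = mean inhibition of at least 30% with at least half of replicates also reaching 30%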
# CAL PDZ FP-2 – blocks peptide binding to human CAL PDZ domain | Q9HD26 | purified CAL PDZ, TMR-peptide fluorescence polarization, 1 h | inhibition, % at 20 µM | 330,000 compounds, 0.02% hits | AID 504414;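 active = highest replicate inhibition of at least 40%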
#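 material = purified tagged CAL PDZ domain construct (CerCALP) | buffer or medium = sodium phosphate/NaCl buffer pH 7.4 with TCEP, IgG, Thesit | reagent = TMR-labelled reporter peptide T*-PRC34 bound in PDZ groove | incubation = 1 h room-temperature incubation prior to read | measured by = fluorescence polarization (mP) | evaluation = percent inhibition from loss of millipolarization | control set = unlabelled peptide and DMSO controls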
# miR-122 sensor – inhibitors of miR-122 in Huh7 cells; 340,000 compounds, 0.3% hits; Huh7 miR-122 Renilla luciferase sensor, 48 h; neutral wells = 0, positive control = 100; activation (reporter increase), % at 12.5 µM;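 active = mean replicate activation score at least 90 and every replicate individually at or above 90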;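 also: higher luciferase means less miR-122 activity so hits act as miR-122 inhibitors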
# A number is an active result; . = inactive; / = no result shown; + = active, no number; ! = a repeat was not active; [ ] = remark or other dose.
SMILES,Cneo AK release,PglD DTNB,CAL PDZ FP-1,CAL PDZ FP-2,miR-122 sensor
COc1ccc(C(CC(=O)N2CCCC(C)C2)c2c(OC)cc(OC)c3c(-c4ccccc4)cc(=O)oc23)cc1 (stereo unspecified),.,.,.,.,92
O=C(NCCSc1ccccn1)c1ccc(Cl)cc1,.,.,.,.,.
CC(=O)Nc1ccc(NC(=O)C2CCN(C(=O)c3ccc([N+](=O)[O-])cc3)CC2)cc1,/,/,.,.,/
Cc1ccc(SCC(=O)Nc2ccccc2N2CCOCC2)cc1,.,.,48,.,.
CCOC(=O)N1CCN(S(=O)(=O)c2ccc(C)c(C)c2C)CC1,.,.,.,.,.
O=C(NCC(=O)N1CCN(Cc2ccccc2)CC1)c1ccc(Br)cc1,.,.,41,.,.
C/C=C/c1cnc2c(c1)C(=O)N([C@H](C)CO)C[C@@H](C)[C@H](CN(C)Cc1ccccc1)O2,.,.,/,/,.
Cc1ccc(NC2CCCN(C(=O)CCN3CCCCO3)C2)cc1C (stereo unspecified),.,.,62,.,.
CN(C)c1ccc(/C=N\Nc2nc(-c3ccccc3)cc(=O)[nH]2)cc1,/,/,71,.,/
O=C(C[C@H]1CC[C@@H](NC(=O)c2ccc3c(c2)OCO3)[C@@H](CO)O1)NCc1ccc(F)cc1,94,.,/,/,/
CC(=O)NC(=S)Nc1cc(C(=O)O)ccc1Cl,/,/,116,.,/
Cc1ccc(C)c(-n2cc(CNCCc3cnccn3)c(-c3ccccc3)n2)c1,/,/,53,.,.
Cc1ccc(S(=O)(=O)NC(=NCc2ccccc2)c2ccc(F)cc2)cc1,.,.,.,.,116
CNC[C@H]1Oc2cc(Br)ccc2S(=O)(=O)N([C@H](C)CO)C[C@H]1C,91!,.,/,/,.
N#CC(CCc1ccc([N+](=O)[O-])cc1)(CCc1ccc([N+](=O)[O-])cc1)C(N)=O,.,.,42.6,.,.
CCCNC(=O)C[C@@H]1C[C@@H]2c3cc(NC(=O)C4CCC4)ccc3O[C@@H]2[C@H](CO)O1,.,.,/,/,.
COc1cccc(-c2ccc([C@H]3[C@@H](CO)N4CCCCN(C(=O)NC(C)C)C[C@H]34)cc2)c1,.,.,/,/,.
Cc1ccccc1/C(N)=N/OC(=O)N1c2ccccc2Sc2ccccc21,.,.,.,.,.
c1ccc2c(c1)SCc1nnc(-c3ccncc3)n1-2,/,/,96,.,/
Cc1ccccc1-c1cnc2c(c1)C(=O)N([C@H](C)CO)C[C@@H](C)[C@H](CN(C)Cc1ccccc1F)O2,.,.,/,/,121[16.7 µM]
[O-][n+]1cccc2cccc(O)c21,.,.,49,.,.
CO[C@H]1CN(C)C(=O)c2cc(NC(C)=O)ccc2OC[C@@H](C)N(Cc2cncnc2)C[C@@H]1C,.,.,/,/,.
CC(C)(C)S(=O)(=O)c1cnc(-c2ccc(Cl)cc2)nc1N,/,/,.,.,/
CC(=O)NC1C(=O)N(CCN2CCOCC2)c2ccc(C)cc21 (stereo unspecified),/,/,64,.,/
C[C@@H]1CN([C@H](C)CO)C(=O)Cc2cc(NC(=O)C3CC3)ccc2O[C@@H]1CN(C)Cc1ccncc1,.,.,/,/,.
SMILES,Cneo AK release,PglD DTNB,CAL PDZ FP-1,CAL PDZ FP-2,miR-122 sensor
COc1ccc(S(=O)(=O)N(CC(=O)N2CCN(c3ccccc3)CC2)c2ccccc2)cc1,/,/,.,.,/
CCN(C(=O)COc1ccc(N(C)S(=O)(=O)c2ccc(NC(C)=O)cc2)cc1)C1CCCCC1,.,.,.,.,.
O=C(Cc1ccccc1)NNC1=NS(=O)(=O)c2ccccc21,.,.,.,.,.
O=C(CSc1nnc(CNC(=O)c2ccco2)o1)Nc1ccc(F)cc1,.,.,57,.,.
O=C(CSc1nnc(-c2cccc(F)c2)o1)NC1CCCC1,.,.,.,.,.
NC(=O)CC(NC(=O)Cc1cccc2ccccc12)c1ccc(NCc2ccccn2)c([N+](=O)[O-])c1 (stereo unspecified),.,.,32,.,.
O=C(NCCSc1ccccn1)c1ccc(Cl)cc1Cl,.,.,33,.,.
COc1ccc(CN(C)C(=O)CNC(=O)CNC(=O)c2ccc(Cl)cc2Cl)cc1F,.,.,+,.,/
C[C@@H]1CN([C@H](C)CO)C(=O)Cc2cc(NC(=O)C3CCCCC3)ccc2O[C@@H]1CN(C)S(=O)(=O)c1cn(C)cn1,.,.,/,/,.
C[C@H](CO)N1C[C@H](C)[C@@H](CN(C)C(=O)NC2CCCC2)Oc2ncc(C3=CCCCC3)cc2C1=O,.,.,/,/,/
C[C@H](O)C#Cc1ccc([C@H]2[C@H](CO)N3CCCCN(CC4CCOCC4)C[C@@H]23)cc1,98,.,/,/,.
COc1ccc(S(=O)(=O)N(C)C[C@@H]2OCCCC[C@@H](C)Oc3ccc(NC(=O)c4ccncc4)cc3C(=O)N([C@@H](C)CO)C[C@H]2C)cc1,.,.,/,/,.
O=C(NCCc1ccccc1)[C@H]1[C@H](CO)[C@H]2Cn3c(cccc3=O)[C@@H]1N2C(=O)C1CCCC1,.,.,/,/,.
COc1cc(NS(=O)(=O)c2ccc(NC(=S)NC(=O)c3ccco3)cc2)nc(OC)n1,.,.,.,.,243
COc1ccc(S(=O)(=O)N2CC[C@@H]3[C@@H](CO)N(C)c4ccc(-c5ccc(F)cc5)cc4[C@@H]32)cc1,.,.,/,/,196[16.7 µM]
COc1ccccc1C(=O)Nc1ccc2c(c1)C(=O)N(C)[C@H]1CC[C@@H](CC(=O)NCc3ccc(Cl)c(Cl)c3)O[C@@H]1CO2,.,.,/,/,.
CCOc1cc(S(=O)(=O)N(CC)CC)ccc1Cl,/,/,.,.,/
COc1cccc(S(=O)(=O)Nc2ccc3c(c2)[C@H]2C[C@@H](CC(=O)NC4CCCCC4)O[C@@H](CO)[C@H]2O3)c1,101,.,/,/,.
O=S(=O)(Nc1ccccc1)c1ccc(-c2cnc(C3CC3)o2)cc1,.,.,.,.,159
CC[C@]12c3[nH]c4ccc(Cl)cc4c3CCN1C(=O)[C@@H](CC(=O)NC/C=C(\C)CCC=C(C)C)C[C@@H]2C(=O)N1CCN(C(=O)c2ccco2)CC1,.,.,.,.,.
Cc1noc(C)c1NC(=O)N(C)C[C@@H]1Oc2c(NC(=O)Nc3ccccc3)cccc2C(=O)N([C@H](C)CO)C[C@@H]1C,/,/,/,/,.
C[C@H]1CN([C@@H](C)CO)C(=O)Cc2cc(NC(=O)Nc3ccccc3)ccc2O[C@H]1CN(C)C(=O)Nc1ccc(F)cc1,.,.,/,/,.
CCc1nc2ccc(C(=O)N3CCN(C(=O)c4ccco4)CC3)cn2c1N(C)C(=O)COc1ccccc1,.,.,/,/,97
Cc1nnc(SCC(=O)c2ccc(S(=O)(=O)N3CCOCC3)cc2)n1-c1ccccc1,.,.,73,.,.
O=C(O)c1cccc(S(=O)(=O)Nc2ccc(-c3ccccc3)cc2)c1,.,.,.,.,.
Cc1cc(C(=O)Nn2cnc3ccccc3c2=O)ccc1[N+](=O)[O-],/,/,.,.,/
COc1ccc(NS(=O)(=O)c2cc(NC(=O)CCc3ccc(OC)c(OC)c3)ccc2N2CCOCC2)cc1,.,.,.,.,118
O=C(COC(=O)/C=C/c1ccc(Cl)c(Cl)c1)NC1CCS(=O)(=O)C1 (stereo unspecified),.,.,64,.,.
O=C(C[C@H]1CC[C@@H]2[C@H](COC[C@H](O)CN2Cc2ccc(Oc3ccccc3)cc2)O1)N1CCOCC1,.,.,/,/,.
